The record followed here is ChEMBL document CHEMBL4138147, “Discovery of a fluorescent probe with HDAC6 selective inhibition” (Eur J Med Chem, 2017).

Data set [1] concerns the target Histone deacetylase 3 (Homo sapiens, UniProt O15379). The experiment in a line: Inhibition of human recombinant full-length C-terminal GST-tagged HDAC3 expressed in baculovirus infected Sf9 cells using Boc-Lys(acetyl)-AMC as substrate after 30 mins by fluorescence assay.
Data set [2] concerns the target Histone deacetylase 1/2/3 (Homo sapiens) (UniProt Q13547+O15379+Q92769). The conditions noted are these: A549, at 500 nM.
Data set [3] deals with Histone deacetylase 2 (Homo sapiens, UniProt Q92769). The experiment in a line: Inhibition of human recombinant full-length C-terminal GST-tagged HDAC2 expressed in baculovirus infected Sf9 cells using Boc-Lys(acetyl)-AMC as substrate after 30 mins by fluorescence assay. The format is cell-based.
The target of data set [4] is Histone deacetylase 1 (Homo sapiens, UniProt Q13547). The data set is described as follows: Inhibition of human recombinant full-length HDAC1 (1 to 482 residues) expressed in baculovirus using Boc-Lys(acetyl)-AMC as substrate after 30 mins by fluorescence assay.
Data set [5] addresses T1, Protein deacetylase HDAC6 (Homo sapiens, UniProt Q9UBN7).
T1 sequence (Q9UBN7 whole entry): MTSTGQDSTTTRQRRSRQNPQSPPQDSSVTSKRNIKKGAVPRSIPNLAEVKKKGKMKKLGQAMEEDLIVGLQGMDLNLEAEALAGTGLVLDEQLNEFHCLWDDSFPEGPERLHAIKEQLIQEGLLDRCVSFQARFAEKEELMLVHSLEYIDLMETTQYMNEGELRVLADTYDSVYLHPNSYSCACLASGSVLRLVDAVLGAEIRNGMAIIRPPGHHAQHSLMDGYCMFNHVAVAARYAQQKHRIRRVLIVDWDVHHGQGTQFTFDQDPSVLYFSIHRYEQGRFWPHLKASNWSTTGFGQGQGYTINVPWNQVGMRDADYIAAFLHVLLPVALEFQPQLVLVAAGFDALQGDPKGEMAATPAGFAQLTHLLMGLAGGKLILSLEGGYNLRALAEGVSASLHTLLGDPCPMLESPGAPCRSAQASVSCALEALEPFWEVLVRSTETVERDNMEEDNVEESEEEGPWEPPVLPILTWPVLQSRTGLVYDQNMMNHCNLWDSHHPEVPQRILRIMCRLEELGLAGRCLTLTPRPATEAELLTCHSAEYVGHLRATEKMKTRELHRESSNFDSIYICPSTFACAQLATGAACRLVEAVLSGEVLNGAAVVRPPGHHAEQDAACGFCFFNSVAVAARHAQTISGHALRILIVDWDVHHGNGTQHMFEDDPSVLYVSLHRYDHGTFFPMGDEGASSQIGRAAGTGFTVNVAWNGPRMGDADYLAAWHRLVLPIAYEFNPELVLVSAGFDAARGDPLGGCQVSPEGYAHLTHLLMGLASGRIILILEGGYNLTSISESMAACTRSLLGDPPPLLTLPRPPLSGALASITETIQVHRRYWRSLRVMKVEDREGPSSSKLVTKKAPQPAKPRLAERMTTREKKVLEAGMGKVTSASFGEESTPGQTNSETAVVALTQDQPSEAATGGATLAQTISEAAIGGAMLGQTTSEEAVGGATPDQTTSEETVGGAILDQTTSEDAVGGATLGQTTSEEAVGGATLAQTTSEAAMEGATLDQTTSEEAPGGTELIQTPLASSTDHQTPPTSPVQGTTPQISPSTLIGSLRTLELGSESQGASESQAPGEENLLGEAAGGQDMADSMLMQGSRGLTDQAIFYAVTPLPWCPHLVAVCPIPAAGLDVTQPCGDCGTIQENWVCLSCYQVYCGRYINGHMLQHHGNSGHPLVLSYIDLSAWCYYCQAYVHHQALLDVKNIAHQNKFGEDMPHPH
The data set is described as follows: Inhibition of human recombinant full-length HDAC6 expressed in baculovirus infected Sf9 cells using Boc-Lys(acetyl)-AMC as substrate after 30 mins by fluorescence assay.

Data set [6] has as its target T2, Protein deacetylase HDAC6 (Homo sapiens) (UniProt Q9UBN7).
T2 sequence (whole entry): T1 sequence (Q9UBN7 whole entry)
The experiment in a line: Binding affinity to HDAC6 in aggresomes of human A549 cells assessed as formation of aggresome-like structures at 2 uM added after 24 hrs pre-treatment with MG132 followed by compound addition measured after 2 hrs by fluorescence staining-based confocal microscopic analysis. A digest of the protocol: (§1)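 A549 cells (DMEM, 10% FBS, 37 °C, 5% CO2) given DMSO or 5 μM MG132 for 24 h, fixed in 4% formaldehyde/PBS 20 min, then stained with 2 μM compound in PBS for 2 h. For antibody co-staining, cells were permeabilized with 0.1% Triton X-100, BSA-blocked, and probed overnight at 4 °C with anti-HDAC6 or anti-ubiquitin antibody plus Alexa 647 secondary before the compound. Confocal imaging: compound ex 405/em 500–600 nm; antibody ex 633/em 650–750 nm.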

Data set [7] can be described thus: Drug uptake in cytoplasm of human A549 cells assessed as diffused staining in cytoplasm at 2 uM added after 24 hrs pre-treatment with DMSO followed by compound addition measured after 2 hrs by fluorescence staining-based confocal microscopic analysis. The format is ADME, subcellular. The following applies: a549, 24 h. A digest of the protocol: as §1
Data set [8] deals with T3, Histone deacetylase 11 (Homo sapiens, UniProt Q96DB2).
T3 sequence (Q96DB2 whole entry): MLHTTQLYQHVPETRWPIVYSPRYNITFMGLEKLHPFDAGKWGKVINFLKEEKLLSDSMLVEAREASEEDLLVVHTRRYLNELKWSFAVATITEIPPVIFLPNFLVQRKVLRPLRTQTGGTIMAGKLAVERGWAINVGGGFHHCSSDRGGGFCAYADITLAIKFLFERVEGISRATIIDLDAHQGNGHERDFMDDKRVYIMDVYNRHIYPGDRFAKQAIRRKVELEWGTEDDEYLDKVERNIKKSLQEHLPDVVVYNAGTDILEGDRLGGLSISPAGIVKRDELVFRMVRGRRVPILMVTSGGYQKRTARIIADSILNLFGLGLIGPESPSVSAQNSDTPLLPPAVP
The data set is described as follows: Inhibition of HDAC11 (unknown origin) using Boc-Lys(acetyl)-AMC as substrate after 30 mins by fluorescence assay. A digest of the protocol: (§2)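 The HDAC isoform was incubated with substrate and compound (from a 10% DMSO dilution, 5 μL into a 50 μL reaction) at 37 °C for 30 min. The reaction was stopped with developer containing trypsin and TSA.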

The target of data set [9] is T4, Histone deacetylase 7 (Homo sapiens, UniProt Q8WUI4).
T4 sequence (Q8WUI4 whole entry): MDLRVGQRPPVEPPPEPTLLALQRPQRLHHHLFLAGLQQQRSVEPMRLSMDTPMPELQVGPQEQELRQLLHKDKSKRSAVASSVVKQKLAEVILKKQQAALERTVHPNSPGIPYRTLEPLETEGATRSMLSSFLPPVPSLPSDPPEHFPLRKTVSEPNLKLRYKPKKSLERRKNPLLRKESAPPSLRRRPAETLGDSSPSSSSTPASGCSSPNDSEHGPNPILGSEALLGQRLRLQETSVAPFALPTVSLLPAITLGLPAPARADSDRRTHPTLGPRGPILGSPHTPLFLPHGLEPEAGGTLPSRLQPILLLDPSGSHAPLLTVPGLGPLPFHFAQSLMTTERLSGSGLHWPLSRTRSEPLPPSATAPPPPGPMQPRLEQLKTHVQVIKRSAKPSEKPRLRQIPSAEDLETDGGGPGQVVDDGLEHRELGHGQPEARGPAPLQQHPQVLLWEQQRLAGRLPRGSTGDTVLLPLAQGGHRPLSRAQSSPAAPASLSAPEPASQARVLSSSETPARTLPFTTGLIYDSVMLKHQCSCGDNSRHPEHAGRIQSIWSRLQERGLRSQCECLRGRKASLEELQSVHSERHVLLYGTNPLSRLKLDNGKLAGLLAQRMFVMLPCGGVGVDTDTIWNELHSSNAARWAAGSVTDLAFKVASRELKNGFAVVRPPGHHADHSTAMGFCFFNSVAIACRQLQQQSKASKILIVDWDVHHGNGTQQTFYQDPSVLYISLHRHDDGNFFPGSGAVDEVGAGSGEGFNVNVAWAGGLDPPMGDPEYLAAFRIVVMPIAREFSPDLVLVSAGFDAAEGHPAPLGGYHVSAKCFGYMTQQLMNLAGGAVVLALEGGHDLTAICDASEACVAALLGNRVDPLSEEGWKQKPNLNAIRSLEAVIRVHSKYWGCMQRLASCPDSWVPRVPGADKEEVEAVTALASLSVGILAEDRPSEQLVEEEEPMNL
The data set is described as follows: Inhibition of HDAC7 (unknown origin) using Boc-Lys(acetyl)-AMC as substrate after 30 mins by fluorescence assay.

The target in data set [10] is T5, Histone deacetylase 8 (Homo sapiens, UniProt Q9BY41).
T5 sequence (Q9BY41 whole entry): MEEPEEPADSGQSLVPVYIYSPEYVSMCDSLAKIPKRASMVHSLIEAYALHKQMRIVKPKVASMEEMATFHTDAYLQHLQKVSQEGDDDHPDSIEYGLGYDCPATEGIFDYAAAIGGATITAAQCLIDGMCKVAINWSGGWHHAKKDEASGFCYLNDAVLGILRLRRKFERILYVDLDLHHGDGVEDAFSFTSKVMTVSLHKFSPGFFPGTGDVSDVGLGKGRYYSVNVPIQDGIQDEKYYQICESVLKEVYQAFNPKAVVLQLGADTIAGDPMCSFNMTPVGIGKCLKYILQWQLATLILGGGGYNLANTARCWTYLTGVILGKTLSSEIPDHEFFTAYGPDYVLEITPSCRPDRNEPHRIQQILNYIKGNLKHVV
The data set is described as follows: Inhibition of HDAC8 (unknown origin) using Boc-Lys(acetyl)-AMC as substrate after 30 mins by fluorescence assay. A digest of the protocol:
as §2

In data set [11] the target is Histone deacetylase 4 (Homo sapiens, UniProt P56524). The experiment in a line: Inhibition of HDAC4 (unknown origin) using Boc-Lys(acetyl)-AMC as substrate after 30 mins by fluorescence assay. Put shortly: as §2
Data set [12] has as its target T2, Protein deacetylase HDAC6 (Homo sapiens). The data set is described as follows: Binding affinity to HDAC6 in aggresomes of human A549 cells assessed as relocation of compound to single bright juxtanuclear structure at 2 uM added after 24 hrs pre-treatment with MG132 followed by compound addition measured after 2 hrs by fluorescence staining-based confocal microscopic analysis. A digest of the protocol:
as §1

In data set [13] the target is T6, Polyamine deacetylase HDAC10 (Homo sapiens, UniProt Q969S8).
T6 sequence (Q969S8 whole entry): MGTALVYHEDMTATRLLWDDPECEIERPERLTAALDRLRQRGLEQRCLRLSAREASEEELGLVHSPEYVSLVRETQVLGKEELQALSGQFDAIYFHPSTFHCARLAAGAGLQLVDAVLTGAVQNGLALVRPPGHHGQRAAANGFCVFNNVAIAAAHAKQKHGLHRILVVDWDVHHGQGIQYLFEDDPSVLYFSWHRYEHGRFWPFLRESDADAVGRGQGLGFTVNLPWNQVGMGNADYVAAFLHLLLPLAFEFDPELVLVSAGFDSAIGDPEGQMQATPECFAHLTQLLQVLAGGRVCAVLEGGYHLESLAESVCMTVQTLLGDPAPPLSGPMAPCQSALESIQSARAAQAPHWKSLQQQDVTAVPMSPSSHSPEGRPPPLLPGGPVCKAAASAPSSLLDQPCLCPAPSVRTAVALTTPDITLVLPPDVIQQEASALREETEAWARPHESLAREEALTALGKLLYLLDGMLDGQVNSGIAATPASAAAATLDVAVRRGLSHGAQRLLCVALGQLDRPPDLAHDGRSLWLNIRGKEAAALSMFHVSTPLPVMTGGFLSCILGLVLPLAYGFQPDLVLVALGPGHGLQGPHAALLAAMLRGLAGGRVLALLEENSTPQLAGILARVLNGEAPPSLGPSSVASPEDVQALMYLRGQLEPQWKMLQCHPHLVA
The data set is described as follows: Inhibition of HDAC10 (unknown origin) using Boc-Lys(acetyl)-AMC as substrate after 30 mins by fluorescence assay. Put shortly: as §2

Data set [14] concerns the target T2, Protein deacetylase HDAC6 (Homo sapiens). The data set is described as follows: Binding affinity to HDAC6 in aggresomes of human A549 cells assessed as induction of co-localization of aggresome-like structures with polyubiquitin at 2 uM added after 24 hrs pre-treatment with MG132 followed by compound addition measured after 2 hrs by fluorescence staining-based confocal microscopic analysis. Put shortly: as §1

The target of data set [15] is Histone deacetylase 5 (Homo sapiens, UniProt Q9UQL6). The data set is described as follows: Inhibition of HDAC5 (unknown origin) using Boc-Lys(acetyl)-AMC as substrate after 30 mins by fluorescence assay. A digest of the protocol: as §2
Data set [16] is described as follows: Drug uptake in human A549 cells assessed as intracellular distribution at 2 uM added after 24 hrs pre-treatment with MG132 followed by compound addition measured after 2 hrs by fluorescence staining-based confocal microscopic analysis. It is filed as ADME, cell-based. The following applies: a549, 24 h. A digest of the protocol:
as §1

Data set [17] deals with Histone deacetylase 9 (Homo sapiens, UniProt Q9UKV0). The data set is described as follows: Inhibition of HDAC9 (unknown origin) using Boc-Lys(acetyl)-AMC as substrate after 30 mins by fluorescence assay. Put shortly: as §2

Calls of active or inactive are those of the source. The rule behind the calls is not given here. A value given as a limit tells only on which side of the number the result lay.

Histone deacetylase 3, sequence (O15379 whole entry): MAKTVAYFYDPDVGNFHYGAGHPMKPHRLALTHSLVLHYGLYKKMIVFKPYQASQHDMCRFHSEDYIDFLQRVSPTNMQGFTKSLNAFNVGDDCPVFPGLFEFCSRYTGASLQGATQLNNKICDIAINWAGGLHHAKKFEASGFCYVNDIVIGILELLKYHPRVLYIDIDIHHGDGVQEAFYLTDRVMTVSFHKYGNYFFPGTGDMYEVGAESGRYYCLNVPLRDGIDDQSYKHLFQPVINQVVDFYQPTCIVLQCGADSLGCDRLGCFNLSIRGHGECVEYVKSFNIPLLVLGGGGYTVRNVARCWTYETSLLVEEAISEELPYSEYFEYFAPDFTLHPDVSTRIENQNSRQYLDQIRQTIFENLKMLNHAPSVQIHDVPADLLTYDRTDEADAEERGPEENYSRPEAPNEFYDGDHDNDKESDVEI
Histone deacetylase 1, sequence (Q13547 whole entry, the tested form may be a part): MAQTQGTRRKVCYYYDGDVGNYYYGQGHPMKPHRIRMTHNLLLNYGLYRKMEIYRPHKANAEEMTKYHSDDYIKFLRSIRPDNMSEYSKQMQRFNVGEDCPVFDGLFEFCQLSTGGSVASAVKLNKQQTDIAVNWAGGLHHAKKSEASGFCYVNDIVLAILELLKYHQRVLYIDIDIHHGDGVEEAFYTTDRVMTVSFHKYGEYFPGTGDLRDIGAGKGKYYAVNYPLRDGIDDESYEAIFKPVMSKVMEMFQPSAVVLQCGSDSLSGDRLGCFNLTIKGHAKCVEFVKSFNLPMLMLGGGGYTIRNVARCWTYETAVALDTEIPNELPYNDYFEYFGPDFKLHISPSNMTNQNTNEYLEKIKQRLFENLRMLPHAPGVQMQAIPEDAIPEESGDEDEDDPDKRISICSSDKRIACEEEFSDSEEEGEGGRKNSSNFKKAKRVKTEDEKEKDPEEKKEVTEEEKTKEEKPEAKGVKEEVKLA
Histone deacetylase 2, sequence (Q92769 whole entry, the tested form may be a part): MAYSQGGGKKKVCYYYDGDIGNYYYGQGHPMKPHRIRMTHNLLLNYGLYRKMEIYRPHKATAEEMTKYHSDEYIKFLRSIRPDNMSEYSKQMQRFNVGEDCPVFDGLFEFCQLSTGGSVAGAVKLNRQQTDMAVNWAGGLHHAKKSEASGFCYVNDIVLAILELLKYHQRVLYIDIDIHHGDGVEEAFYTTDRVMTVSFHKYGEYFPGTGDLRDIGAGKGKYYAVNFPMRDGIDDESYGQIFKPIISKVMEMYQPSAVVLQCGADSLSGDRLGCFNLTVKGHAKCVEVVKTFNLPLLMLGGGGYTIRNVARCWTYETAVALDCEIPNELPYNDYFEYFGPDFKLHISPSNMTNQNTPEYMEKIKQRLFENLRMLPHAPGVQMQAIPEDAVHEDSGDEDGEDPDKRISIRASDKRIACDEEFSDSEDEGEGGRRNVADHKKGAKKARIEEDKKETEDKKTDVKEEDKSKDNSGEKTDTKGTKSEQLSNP
Histone deacetylase 4, sequence (P56524 whole entry): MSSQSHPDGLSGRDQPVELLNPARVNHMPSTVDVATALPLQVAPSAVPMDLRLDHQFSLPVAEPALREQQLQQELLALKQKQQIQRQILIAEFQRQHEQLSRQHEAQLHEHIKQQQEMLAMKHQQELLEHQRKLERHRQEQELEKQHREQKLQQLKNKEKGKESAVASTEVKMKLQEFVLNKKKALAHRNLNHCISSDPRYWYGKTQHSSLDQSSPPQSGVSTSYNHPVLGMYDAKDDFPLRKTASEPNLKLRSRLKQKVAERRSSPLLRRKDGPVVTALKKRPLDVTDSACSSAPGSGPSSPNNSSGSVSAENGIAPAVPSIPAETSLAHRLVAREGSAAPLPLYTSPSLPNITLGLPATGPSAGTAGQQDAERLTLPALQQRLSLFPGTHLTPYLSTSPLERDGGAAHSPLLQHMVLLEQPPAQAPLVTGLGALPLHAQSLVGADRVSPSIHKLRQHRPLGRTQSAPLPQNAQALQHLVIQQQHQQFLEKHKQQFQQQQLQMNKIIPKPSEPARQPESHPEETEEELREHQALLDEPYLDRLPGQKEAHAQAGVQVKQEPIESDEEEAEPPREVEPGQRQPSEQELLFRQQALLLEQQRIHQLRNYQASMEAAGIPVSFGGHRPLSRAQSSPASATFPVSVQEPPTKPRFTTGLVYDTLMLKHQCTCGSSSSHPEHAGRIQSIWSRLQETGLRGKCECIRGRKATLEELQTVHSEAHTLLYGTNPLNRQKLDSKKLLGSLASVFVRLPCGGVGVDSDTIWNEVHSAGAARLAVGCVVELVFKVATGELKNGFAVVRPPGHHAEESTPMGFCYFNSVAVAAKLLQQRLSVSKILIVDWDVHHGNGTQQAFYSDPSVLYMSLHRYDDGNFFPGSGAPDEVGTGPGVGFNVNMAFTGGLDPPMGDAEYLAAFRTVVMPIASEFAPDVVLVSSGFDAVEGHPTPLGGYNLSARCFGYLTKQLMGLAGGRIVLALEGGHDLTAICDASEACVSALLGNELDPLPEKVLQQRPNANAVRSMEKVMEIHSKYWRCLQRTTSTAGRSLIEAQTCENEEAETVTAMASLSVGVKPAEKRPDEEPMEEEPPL
Histone deacetylase 9, sequence (Q9UKV0 whole entry): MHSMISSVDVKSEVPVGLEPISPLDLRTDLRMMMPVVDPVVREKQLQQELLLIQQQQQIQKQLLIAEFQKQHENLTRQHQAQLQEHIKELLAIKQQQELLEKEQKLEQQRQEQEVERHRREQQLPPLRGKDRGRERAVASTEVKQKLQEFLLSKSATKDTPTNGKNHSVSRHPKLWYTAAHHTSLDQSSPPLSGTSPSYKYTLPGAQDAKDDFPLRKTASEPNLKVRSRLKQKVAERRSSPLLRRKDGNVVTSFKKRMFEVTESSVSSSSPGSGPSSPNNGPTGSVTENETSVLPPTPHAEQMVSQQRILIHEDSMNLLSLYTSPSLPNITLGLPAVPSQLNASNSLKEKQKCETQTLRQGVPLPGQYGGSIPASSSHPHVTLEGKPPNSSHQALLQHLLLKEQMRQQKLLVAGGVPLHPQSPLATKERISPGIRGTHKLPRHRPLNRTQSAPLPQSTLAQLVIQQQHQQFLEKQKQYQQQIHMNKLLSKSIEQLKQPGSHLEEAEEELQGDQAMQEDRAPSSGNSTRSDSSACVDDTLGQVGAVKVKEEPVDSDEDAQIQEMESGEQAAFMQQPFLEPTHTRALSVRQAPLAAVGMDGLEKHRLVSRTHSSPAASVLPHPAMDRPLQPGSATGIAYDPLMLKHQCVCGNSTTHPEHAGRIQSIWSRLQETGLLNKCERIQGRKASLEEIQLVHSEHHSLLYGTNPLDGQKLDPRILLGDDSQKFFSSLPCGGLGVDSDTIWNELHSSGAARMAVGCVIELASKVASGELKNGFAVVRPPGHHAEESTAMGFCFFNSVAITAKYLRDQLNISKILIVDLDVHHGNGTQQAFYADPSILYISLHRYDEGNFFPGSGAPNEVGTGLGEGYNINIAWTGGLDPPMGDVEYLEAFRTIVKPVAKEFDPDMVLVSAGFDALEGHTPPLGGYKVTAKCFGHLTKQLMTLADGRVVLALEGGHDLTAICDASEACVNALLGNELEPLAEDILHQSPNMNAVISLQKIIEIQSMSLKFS
Histone deacetylase 5, sequence (Q9UQL6 whole entry): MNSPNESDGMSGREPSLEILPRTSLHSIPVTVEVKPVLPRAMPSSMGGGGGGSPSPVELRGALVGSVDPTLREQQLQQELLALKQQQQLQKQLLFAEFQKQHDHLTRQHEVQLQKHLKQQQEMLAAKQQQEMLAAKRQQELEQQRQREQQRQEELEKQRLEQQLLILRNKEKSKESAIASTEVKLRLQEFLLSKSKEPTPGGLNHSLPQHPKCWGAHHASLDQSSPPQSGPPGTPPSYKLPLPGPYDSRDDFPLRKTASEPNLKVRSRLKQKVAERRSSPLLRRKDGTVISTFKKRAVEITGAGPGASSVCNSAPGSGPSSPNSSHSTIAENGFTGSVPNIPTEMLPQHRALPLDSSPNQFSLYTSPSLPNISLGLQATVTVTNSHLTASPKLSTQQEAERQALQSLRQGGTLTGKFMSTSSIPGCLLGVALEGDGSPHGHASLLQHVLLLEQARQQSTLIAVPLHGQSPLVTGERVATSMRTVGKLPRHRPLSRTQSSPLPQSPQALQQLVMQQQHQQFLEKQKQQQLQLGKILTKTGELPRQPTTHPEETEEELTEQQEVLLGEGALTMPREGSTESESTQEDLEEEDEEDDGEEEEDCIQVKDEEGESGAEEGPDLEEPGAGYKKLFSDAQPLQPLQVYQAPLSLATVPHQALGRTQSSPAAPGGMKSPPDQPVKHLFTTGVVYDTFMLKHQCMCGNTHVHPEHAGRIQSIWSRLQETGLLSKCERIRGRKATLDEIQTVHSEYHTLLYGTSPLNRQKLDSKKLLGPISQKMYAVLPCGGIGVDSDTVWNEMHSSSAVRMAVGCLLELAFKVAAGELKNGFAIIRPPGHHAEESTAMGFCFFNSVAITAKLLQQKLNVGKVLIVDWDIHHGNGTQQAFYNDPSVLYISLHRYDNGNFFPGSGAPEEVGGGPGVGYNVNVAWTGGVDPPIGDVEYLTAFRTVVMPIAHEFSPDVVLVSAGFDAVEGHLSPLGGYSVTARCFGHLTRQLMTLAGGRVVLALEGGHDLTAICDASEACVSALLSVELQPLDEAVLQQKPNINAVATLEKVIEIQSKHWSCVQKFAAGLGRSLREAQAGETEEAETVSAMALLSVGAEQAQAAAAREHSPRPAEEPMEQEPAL

What is called IC50 is the concentration needed to halve the response being measured. As to `O=C(NO)c1ccc(CN2C(=O)c3cccc4c(N5CCOCC5)ccc(c34)C2=O)cc1`, the IC50 in data set [1] stood at 11.1 nM; in data set [3] it was 98.8 nM; in data set [4] it was 36.2 nM; in [5], 2.7 nM. Besides, the inhibition result in data set [2] was “Active”. The result in data set [6] was inactive.
Regarding `O=C(CCCCCN1C(=O)c2cccc3c(N4CCOCC4)ccc(c23)C1=O)NO`, the IC50 in data set [1] is 2.65 nM; in [3] it was 25.6 nM; in [4], 5.25 nM; in data set [5], 0.65 nM. Further, the outcome in data set [6] was inactive.
For `O=C(NO)c1ccc(CCN2C(=O)c3cccc4c(N5CCOCC5)ccc(c34)C2=O)cc1`, the Drug uptake entry in [7] and in data set [16] was “Active” throughout. The IC50 was above 30000 nM in data set [1]; above 10000 nM in data set [8]; above 100000 nM in [9]; 3050 nM in [10]; above 100000 nM in data set [3]; above 20000 nM in data set [4]. Moreover, the IC50 was above 100000 nM in [11]; 139 nM in [5]; 1870 nM in data set [13]; above 100000 nM in data set [15]; above 30000 nM in [17]. Besides, in data set [2], the inhibition result was “inactive”. Also, the outcome in data set [6], in data set [12] and in data set [14] was Active.
